# Columns and labels:
# Pseudomonas fluorescens = assay: Growth inhibition of Pseudomonas fluorescens NCIM 2036 at 30 ug/ml measured after 8 hrs relative to control; type: functional; conditions: NCIM 2036, 8 h, read-out: GI
# Procedure, shortened: (§1)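 Bacteria grown in LB at 37 °C and 180 rpm to OD 1. Compounds added to wells, then 0.1% inoculum of 1 OD culture (620 nm). Growth read as OD at 620 nm after 8 h for gram-negative and after 12 h for gram-positive strains.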
# [1] = system: Mycobacterium tuberculosis; assay: Growth inhibition of Mycobacterium tuberculosis H37Ra ATCC 25177 at dormant stage measured after 12 days by XTT dye based two fold dilution method; type: functional; conditions: H37Ra ATCC 25177, 288 h
# Procedure, shortened: (§2)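 MTB H37Ra was grown in Dubos medium, then exposed in Mycobacterium pheli minimal medium (pH 6.6) to compounds dissolved in DMSO. The assay ended on day 8 (active) or day 12 (dormant). Viable cells were measured by XTT reduction menadione assay at 470 nm, blank-corrected, relative to vehicle control. Triplicates were expressed as mean ± SD. MIC came from dose-response curves.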
# [2] = Cytotoxicity against primary HUVEC assessed as growth inhibition at 100 ug/ml measured after 48 hrs by MTT assay relative to control; type: toxicity, cell-based; conditions: human, read-out: GI
# [3] = system: Mycobacterium tuberculosis; assay: Growth inhibition of Mycobacterium tuberculosis H37Ra ATCC 25177 at active stage at 50 ug/ml measured after 8 days by XTT dye based two fold dilution method relative to control; type: functional; conditions: H37Ra ATCC 25177, 192 h, read-out: GI; procedure, shortened: as §2
# Aspergillus flavus = assay: Antifungal activity against Aspergillus flavus NCIM 539 by standard agar method; type: functional
# Procedure, shortened: (§3)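 MICs determined by standard agar method; DMSO as solvent control.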
# Staphylococcus aureus [4] = assay: Growth inhibition of Staphylococcus aureus NCIM 2010 at 30 ug/ml measured after 12 hrs relative to control; type: functional; conditions: NCIM 2010, 12 h, read-out: GI; procedure, shortened: as §1
# [5] = system: Mycobacterium tuberculosis; assay: Growth inhibition of Mycobacterium bovis BCG ATCC 35743 at active stage at 100 ug/ml measured after 8 days by nitrate reductase dye based two fold dilution method relative to control; type: functional; conditions: BCG str. ATCC 35743, 192 h, read-out: GI
# [6] = system: Mycobacterium tuberculosis; assay: Growth inhibition of Mycobacterium bovis BCG ATCC 35743 at dormant stage at 3 ug/ml measured after 12 days by nitrate reductase dye based two fold dilution method relative to control; type: functional; conditions: BCG str. ATCC 35743, 288 h, read-out: GI
# Procedure, shortened: (§4)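 M. bovis BCG was grown in Dubos medium and assayed in Mycobacterium pheli minimal medium (pH 6.6), with compounds from DMSO stocks. Incubation lasted 8 days for active and 12 days for dormant cultures. Viability was read by nitrate reductase at 540 nm against cell-free blanks, with vehicle set as 100% growth. Primary screen was at 30, 10 and 3 µg/ml, in triplicate, mean ± SD. MIC was taken from dose-response curves.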
# Escherichia coli [7] = assay: Antibacterial activity against Escherichia coli NCIM 2688 measured after 8 hrs; type: functional; conditions: NCIM 2688, 8 h; procedure, shortened: as §1
# [8] = system: Mycobacterium tuberculosis; assay: Growth inhibition of Mycobacterium bovis BCG ATCC 35743 at active stage at 12.5 ug/ml measured after 8 days by nitrate reductase dye based two fold dilution method relative to control; type: functional; conditions: BCG str. ATCC 35743, 192 h, read-out: GI
# [9] = system: Mycobacterium tuberculosis; assay: Growth inhibition of Mycobacterium tuberculosis H37Ra ATCC 25177 at active stage at 1.56 ug/ml measured after 8 days by XTT dye based two fold dilution method relative to control; type: functional; conditions: H37Ra ATCC 25177, 192 h, read-out: GI; procedure, shortened: as §2
# [10] = Cytotoxicity against human HeLa cells measured after 48 hrs by MTT assay; type: toxicity, cell-based
# Staphylococcus aureus [11] = assay: Growth inhibition of Staphylococcus aureus NCIM 2010 at 3 ug/ml measured after 12 hrs relative to control; type: functional; conditions: NCIM 2010, 12 h, read-out: GI; procedure, shortened: as §1
# Escherichia coli [12] = assay: Growth inhibition of Escherichia coli NCIM 2688 at 3 ug/ml measured after 8 hrs relative to control; type: functional; conditions: NCIM 2688, 8 h, read-out: GI; procedure, shortened: as §1
# [13] = system: Mycobacterium tuberculosis; assay: Growth inhibition of Mycobacterium tuberculosis H37Ra ATCC 25177 at dormant stage at 25 ug/ml measured after 12 days by XTT dye based two fold dilution method relative to control; type: functional; conditions: H37Ra ATCC 25177, 288 h, read-out: GI; procedure, shortened: as §2
# [14] = system: Mycobacterium tuberculosis; assay: Growth inhibition of Mycobacterium bovis BCG ATCC 35743 at active stage at 3.13 ug/ml measured after 8 days by nitrate reductase dye based two fold dilution method relative to control; type: functional; conditions: BCG str. ATCC 35743, 192 h, read-out: GI; procedure, shortened: as §4
# [15] = system: Mycobacterium tuberculosis; assay: Growth inhibition of Mycobacterium tuberculosis H37Ra ATCC 25177 at active stage at 25 ug/ml measured after 8 days by XTT dye based two fold dilution method relative to control; type: functional; conditions: H37Ra ATCC 25177, 192 h, read-out: GI; procedure, shortened: as §2
# [16] = system: Mycobacterium tuberculosis; assay: Growth inhibition of Mycobacterium bovis BCG ATCC 35743 at dormant stage at 0.78 ug/ml measured after 12 days by nitrate reductase dye based two fold dilution method relative to control; type: functional; conditions: BCG str. ATCC 35743, 288 h, read-out: GI; procedure, shortened: as §4
# [17] = system: Mycobacterium tuberculosis; assay: Growth inhibition of Mycobacterium tuberculosis H37Ra ATCC 25177 at active stage at 3.13 ug/ml measured after 8 days by XTT dye based two fold dilution method relative to control; type: functional; conditions: H37Ra ATCC 25177, 192 h, read-out: GI; procedure, shortened: as §2
# [18] = system: Mycobacterium tuberculosis; assay: Growth inhibition of Mycobacterium tuberculosis H37Ra ATCC 25177 at active stage at 0.78 ug/ml measured after 8 days by XTT dye based two fold dilution method relative to control; type: functional; conditions: H37Ra ATCC 25177, 192 h, read-out: GI; procedure, shortened: as §2
# [19] = Cytotoxicity against […]-differentiated human THP1 cells measured after 48 hrs by MTT assay; type: toxicity, cell-based, THP-1
# Procedure, shortened: (§5)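 MTT assay with 48 h compound exposure. THP-1 macrophages made by 24 h PMA treatment. Each concentration tested in triplicate in one experiment. % cytotoxicity = (control−test)/(control−blank)×100, with control = cells + DMSO and blank = medium without cells. IC50 from % survival versus concentration plots.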
# Aspergillus niger = assay: Antifungal activity against Aspergillus niger NCIM 1196 by standard agar method; type: functional; procedure, shortened: as §3
# [20] = system: Mycobacterium tuberculosis; assay: Growth inhibition of Mycobacterium tuberculosis H37Ra ATCC 25177 at dormant stage at 12.5 ug/ml measured after 12 days by XTT dye based two fold dilution method relative to control; type: functional; conditions: H37Ra ATCC 25177, 288 h, read-out: GI
# [21] = system: Mycobacterium tuberculosis; assay: Growth inhibition of Mycobacterium bovis BCG ATCC 35743 at dormant stage at 3.13 ug/ml measured after 12 days by nitrate reductase dye based two fold dilution method relative to control; type: functional; conditions: BCG str. ATCC 35743, 288 h, read-out: GI; procedure, shortened: as §4
# Staphylococcus aureus [22] = assay: Growth inhibition of Staphylococcus aureus NCIM 2010 at 10 ug/ml measured after 12 hrs relative to control; type: functional; conditions: NCIM 2010, 12 h, read-out: GI; procedure, shortened: as §1
# [23] = system: Mycobacterium tuberculosis; assay: Growth inhibition of Mycobacterium bovis BCG ATCC 35743 at dormant stage at 6.25 ug/ml measured after 12 days by nitrate reductase dye based two fold dilution method relative to control; type: functional; conditions: BCG str. ATCC 35743, 288 h, read-out: GI; procedure, shortened: as §4
# [24] = system: Mycobacterium tuberculosis; assay: Growth inhibition of Mycobacterium bovis BCG ATCC 35743 at active stage at 1.56 ug/ml measured after 8 days by nitrate reductase dye based two fold dilution method relative to control; type: functional; conditions: BCG str. ATCC 35743, 192 h, read-out: GI; procedure, shortened: as §4
# [25] = Cytotoxicity against human HeLa cells at 100 ug/ml assessed as growth inhibition measured after 48 hrs by MTT assay relative to control; type: toxicity, cell-based; conditions: read-out: GI
# [26] = Cytotoxicity against human THP1 cells measured after 48 hrs by MTT assay; type: toxicity, cell-based, THP-1; procedure, shortened: as §5
# [27] = Selectivity index, ratio of GI50 for HUVEC to MIC for Mycobacterium tuberculosis H37Ra ATCC 25177 at dormant stage
Compound,inhibition of growth at 30 µg/mL (Pseudomonas fluorescens),IC50 [1],IC90 [1],"inhibition at 48 h, 100 ug/ml [2]",inhibition of growth at 50 µg/mL [3],MIC (Aspergillus flavus),inhibition of growth at 30 µg/mL (Staphylococcus aureus [4]),inhibition of growth at 100 µg/mL [5],inhibition of growth at 3 µg/mL [6],MIC (Escherichia coli [7]),inhibition of growth at 12.5 µg/mL [8],inhibition of growth at 1.56 µg/mL [9],GI50 at 48 h [10],inhibition of growth at 3 µg/mL (Staphylococcus aureus [11]),inhibition of growth at 3 µg/mL (Escherichia coli [12]),inhibition of growth at 25 µg/mL [13],inhibition of growth at 3.13 µg/mL [14],inhibition of growth at 25 µg/mL [15],inhibition of growth at 0.78 µg/mL [16],inhibition of growth at 3.13 µg/mL [17],also measured
COc1ccc2cc(/C=C3\SC(=S)NC3=O)c(Cl)nc2c1,46.2%,10 µg/mL,> 30 µg/mL,25.4%,102%,100 µg/mL,-23.5%,98.9%,-7.94%,> 30 µg/mL,98.9%,-6.28%,> 100 µg/mL,9.19%,26.4%,103%,91.5%,109%,-50.5%,8.88%,"inhibition of growth at 0.78 µg/mL [18]: 16.8%; GI50 at 48 h [19]: > 100 µg/mL; MIC (Aspergillus niger): 75 µg/mL; inhibition of growth at 12.5 µg/mL [20]: 69.5%; inhibition of growth at 3.13 µg/mL [21]: 81.6%; inhibition of growth at 10 µg/mL (Staphylococcus aureus [22]): 44%; inhibition of growth at 6.25 µg/mL [23]: 94%; inhibition of growth at 1.56 µg/mL [24]: -36.6%; inhibition at 48 h, 100 ug/ml [25]: 30.1%; GI50 at 48 h [26]: > 100 µg/mL"
O=C1NC(=S)S/C1=C\c1cc2cc(F)ccc2nc1Cl,50.2%,5.1 µg/mL,18 µg/mL,34.2%,119%,12.5 µg/mL,101%,97.7%,0.38%,> 30 µg/mL,98.3%,31.9%,> 100 µg/mL,45.3%,18.9%,95.7%,71.3%,101%,-38.3%,52.6%,"Selectivity Index [27]: 5.6; inhibition of growth at 0.78 µg/mL [18]: 9.07%; GI50 at 48 h [19]: > 100 µg/mL; MIC (Aspergillus niger): 25 µg/mL; inhibition of growth at 12.5 µg/mL [20]: 87.3%; inhibition of growth at 3.13 µg/mL [21]: 25.5%; inhibition of growth at 10 µg/mL (Staphylococcus aureus [22]): 71.3%; inhibition of growth at 6.25 µg/mL [23]: 100%; inhibition of growth at 1.56 µg/mL [24]: -13.2%; inhibition at 48 h, 100 ug/ml [25]: 20%; GI50 at 48 h [26]: > 100 µg/mL"
O=C1NC(=S)S/C1=C\c1cc2cc(Cl)ccc2nc1Cl,99.8%,2.2 µg/mL,6.3 µg/mL,25.9%,97.5%,125 µg/mL,101%,98.4%,99.8%,2.44 µg/mL,99.5%,23.3%,> 100 µg/mL,101%,106%,96.8%,98.9%,100%,-9.1%,81.1%,"Selectivity Index [27]: 15.6; inhibition of growth at 0.78 µg/mL [18]: 24.1%; GI50 at 48 h [19]: > 100 µg/mL; MIC (Aspergillus niger): 150 µg/mL; inhibition of growth at 12.5 µg/mL [20]: 70.3%; inhibition of growth at 3.13 µg/mL [21]: 100%; inhibition of growth at 10 µg/mL (Staphylococcus aureus [22]): 114%; inhibition of growth at 6.25 µg/mL [23]: 101%; inhibition of growth at 1.56 µg/mL [24]: 86.2%; inhibition at 48 h, 100 ug/ml [25]: 45.5%; GI50 at 48 h [26]: > 100 µg/mL"
CCOc1ccc2nc(Cl)c(/C=C3\SC(=S)NC3=O)cc2c1,76%,2.3 µg/mL,3.5 µg/mL,33%,100%,50 µg/mL,-29.8%,96.8%,91%,> 30 µg/mL,98.2%,28.7%,> 100 µg/mL,42.7%,64.7%,105%,99.4%,106%,-57%,94.8%,"Selectivity Index [27]: 28.6; inhibition of growth at 0.78 µg/mL [18]: -4.44%; GI50 at 48 h [19]: > 100 µg/mL; MIC (Aspergillus niger): 25 µg/mL; inhibition of growth at 12.5 µg/mL [20]: 101%; inhibition of growth at 3.13 µg/mL [21]: 100%; inhibition of growth at 10 µg/mL (Staphylococcus aureus [22]): 46.8%; inhibition of growth at 6.25 µg/mL [23]: 101%; inhibition of growth at 1.56 µg/mL [24]: 93.4%; inhibition at 48 h, 100 ug/ml [25]: 30.2%; GI50 at 48 h [26]: > 100 µg/mL"

# Reference: ChEMBL document CHEMBL3877264, “Quinolidene-rhodanine conjugates: Facile synthesis and biological evaluation” (Eur J Med Chem, 2017)
